Rows were chosen to be rich in hits. Some 3% of all compounds tested hit in one or more screens of this group.
Tn6 DDE FP: inhibitors of Tn6 peptide binding to human fibrin DD(E); AID 720509; Fibrin DD(E) TRITC-Tn6 fluorescence polarization displacement; 370,000 compounds, 0.21% hits; P02675; inhibition, % at 8.3 µM;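 active = inhibition above a per-campaign cutoff: mean of compounds within control limits plus 3 SD, cut at about 15% in these data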;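 note: 0% = median of all compound wells on the plate and 100% = blocking peptide control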
PLCg1 inh: inhibitors of human phospholipase C gamma1 | 370,000 compounds, 0.84% hits | purified PLC-gamma1, fluorogenic substrate, fluorescence | inhibition, % at 12.2 µM | P19174; in the data active = inhibition above about 9.5%
PLCb3 inh: inhibitors of human phospholipase C beta3; Purified PLC-beta3, fluorogenic substrate, fluorescence; AID 720704; Q01970; inhibition, % at 12.2 µM; 370,000 compounds, 0.18% hits; in the data active = inhibition above about 11%;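 note: 0% = median of compound wells on plate and 100% = full blocker control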
KLK7 zymogen act: activators of human kallikrein-7 zymogen; P49862; purified proKLK7, EDANS-DABCYL substrate fluorescence; 100% is mature enzyme control, 0% vehicle; activation, % at 7 µM; 370,000 compounds, 0.9% hits; AID 652039;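 active = activation above the mean of all tested compounds plus 3 SD, computed per campaign excluding outliers beyond control limits, cut at about 13% in these data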
Tn7 DDE FP: DD(E)-Tn7 binding inhibition, primary FP screen. P02675. FP displacement of FITC-Tn7 peptide from fibrin DD(E); 0% = median of compound wells per plate. inhibition, % at 8.3 µM. 370,000 compounds, 0.13% hits;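 active = inhibition above the mean of compounds falling within the control limits plus 3 SD of them, cut at about 14% in these data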;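 note: 0% = plate median of compound wells and 100% = 10 µM Aha-Tn7 peptide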
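Measure: % inhibition scaled between sample-field median and high-control FP; Test system: human fibrin DD(E); Quantity: 2 µM final DD(E) protein; Doses: one dose, 8.3 µM nominal; Schedule: compound with protein 10 min, then 3 h after probe, room temperature; Detection: fluorescence polarization; Medium: Tris buffer with calcium and detergent, pH 7.8.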
NRP1-CendR mod: modulators of CendR peptide binding to human neuropilin-1; O14786; FAM-RPARPAR peptide binding to NRP-1, fluorescence polarization; AID 602438; 360,000 compounds, 0.85% hits; inhibition, % at 25 µM;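 active = inhibition or corrected inhibition above about 18%, plus a signal ratio from 0.5 to 1.5, limit read from the data, passing the limit was not always enough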
Target sequence (O14786 whole entry, looked up): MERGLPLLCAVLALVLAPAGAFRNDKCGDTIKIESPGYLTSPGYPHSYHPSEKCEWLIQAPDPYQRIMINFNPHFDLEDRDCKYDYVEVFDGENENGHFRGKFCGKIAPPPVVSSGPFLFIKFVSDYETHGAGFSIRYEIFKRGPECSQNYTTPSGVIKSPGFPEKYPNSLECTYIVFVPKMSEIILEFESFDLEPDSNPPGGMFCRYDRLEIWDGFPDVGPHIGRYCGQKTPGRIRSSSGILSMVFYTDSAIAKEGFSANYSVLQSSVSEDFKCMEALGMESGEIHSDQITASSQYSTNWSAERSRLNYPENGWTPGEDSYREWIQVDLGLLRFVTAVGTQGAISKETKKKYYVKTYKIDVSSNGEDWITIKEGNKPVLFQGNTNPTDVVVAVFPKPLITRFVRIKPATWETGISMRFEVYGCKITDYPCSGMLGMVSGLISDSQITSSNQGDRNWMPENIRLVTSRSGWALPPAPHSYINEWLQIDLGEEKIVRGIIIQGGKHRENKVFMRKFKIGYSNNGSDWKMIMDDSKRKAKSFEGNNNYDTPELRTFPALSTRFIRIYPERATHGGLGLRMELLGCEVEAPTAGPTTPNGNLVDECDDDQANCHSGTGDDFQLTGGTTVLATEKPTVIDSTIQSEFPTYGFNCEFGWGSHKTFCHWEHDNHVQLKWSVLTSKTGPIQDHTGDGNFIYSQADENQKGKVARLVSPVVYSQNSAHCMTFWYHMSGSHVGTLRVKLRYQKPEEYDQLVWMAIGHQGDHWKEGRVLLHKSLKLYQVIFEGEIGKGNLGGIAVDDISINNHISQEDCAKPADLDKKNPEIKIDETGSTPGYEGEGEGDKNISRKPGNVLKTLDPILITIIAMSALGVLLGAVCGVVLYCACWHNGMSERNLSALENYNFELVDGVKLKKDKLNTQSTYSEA
DDE Tn7 confirm: DD(E)-Tn7 binding inhibition, FP confirmation. inhibition, % at 8.3 µM. shares compounds with Tn7 DDE FP. FP displacement of TRITC-Tn7 peptide from DD(E); 0% set at plate's compound-well median. 460 compounds, 5% hits;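 active = inhibition above the campaign cutoff, the mean of compounds within control limits plus 3 SD, cut at about 14% in these data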;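 note: 100% = median FP of high control wells holding Aha-Tn7 inhibitor peptide; displacers lower polarization since freed probe rises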
DDE Tn7 FP ctr: counter-screen hit for Tn7 peptide-fibrin DD(E) binding disruption; shares compounds with Tn7 DDE FP; 460 compounds, 3% hits; inhibition, % at 8.3 µM; TRITC-Tn7 probe displacement, fluorescence polarization; AID 720633;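 active = inhibition above the cutoff, the mean of compounds lying between the control bounds plus 3 SD of those compounds, cut at about 17% in these data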;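 note: 0% = median of compound sample wells and 100% = excess unlabeled Aha-Tn7 peptide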
* hit, by the source's call; i = inactive; / = no result shown.

SMILES	Tn6 DDE FP	PLCg1 inh	PLCb3 inh	KLK7 zymogen act	Tn7 DDE FP	NRP1-CendR mod	DDE Tn7 confirm	DDE Tn7 FP ctr
COc1ccc(-c2coc3c(C(=O)NC4CCCCC4)cccc23)c(C)c1	1	1	2	0	10	12	/	/
COc1c(Cl)cc(C(=O)NCc2ccco2)cc1Cl	4	2	-7	1	14*	-2	11	7
CS(=O)(=O)N1CCC[C@]2(CC[C@@H](CCC#N)O2)C1	5	-1	2	0	-2	/	/	/
CC(C)[C@H](N)C(=O)N[C@@H](Cc1ccccc1)C(=O)N1CCC2CCN(S(=O)(=O)c3ccccc3)CC21 (some centres not stated)	2	4	1	0	0	/	/	/
CCCCNC(=S)N(C)/N=C/c1ccccc1C(=O)O	0	3	-3	0	14*	-3	-9	-7
CCOC(=O)[C@@]12CCCC3=C1N(CCC3)C(=O)[C@H]2CC(=O)N1CCOCC1	2	-1	1	0	0	/	/	/
Cc1cc(=O)n(Cc2ccco2)c(=S)[nH]1	5	-1	-1	-1	16*	-3	-2	-8
CCc1ccc(C(C)NC(=O)/C(C#N)=C\c2cn[nH]c2-c2ccccc2)cc1 (configuration not stated)	5	-3	2	0	14*	-7	12	9
CC(=O)c1nc(N2C(=O)CC(Cc3cccc(C)c3)C2=O)sc1C (configuration not stated)	-6	7	-5	-2	16*	4	2	2
CC1(C)CC(=O)C2=C(C1)N(Cc1ccco1)C(=O)C2(NC(=O)C1CCCCC1)C(F)(F)F (configuration not stated)	-2	-5	2	-1	14*	6	2	5
COC(=O)c1ccc(C(=O)OC)c(NC(=O)C2CC2)c1	0	-10	-9	0	0	2	/	/
COc1cccc(/C=N\NC(=O)c2ccc(Cn3cc(Br)c([N+](=O)[O-])n3)o2)c1O	-13	-4	-6	0	14*	4	-2	-10
CCOC(=O)Cn1c(-c2ccccc2)cc(SC)c(C#N)c1=O	-3	-5	-8	-1	14*	13	3	-3
CC(NCc1ccc(S(N)(=O)=O)cc1)C(=O)NCc1ccccc1 (configuration not stated)	2	5	-1	0	0	-11	/	/
CC(C)(C)NC(=O)C[C@H]1C[C@H](C(=O)N2CCCCC2)[C@@]2(CCc3ccccc3)c3[nH]c4cc(-c5ccco5)ccc4c3CCN2C1=O	4	i	i	-17	1	-75	/	/
CC[C@@]12C(=O)N(c3ccc(OC)cc3)C(=O)N1[C@H](c1ccc(Cl)cc1)[C@@H]1C(=O)N(C3CCCCC3)C(=O)[C@@H]12	3	-1	2	0	16*	-2	7	-1
CCOc1cc(/C=C2\CCCc3c2nc2ccccc2c3C(=O)O)ccc1OC	-1	i	i	5	64*	143	31*	-2
O=C1CCC[C@H]2C[C@H](NCc3cccc(I)c3)CC[C@]23CCCN13	-2	2	0	/	3	/	/	/
CS(=O)(=O)N[C@@H]1C[C@@H]2O[C@H](CO)CC[C@@H]2O[C@@H]1CCc1ccc(-c2ccccc2F)cc1	-3	3	3	1	-4	/	/	/
CN1Cc2nnn(Cc3ccccc3)c2-c2cc(N3CCCC3)ccc2S1(=O)=O	0	-303	-370	-4	-7	/	/	/
Cn1c(=O)c2cc(NC(=S)NC3CCCCC3)ccc2n1Cc1ccc(F)cc1	1	-198	-255	9	8	-4	/	/
C=CC[C@@H](CC(=O)N[C@@H](CO)Cc1ccccc1)C(=O)N[C@H](COC(=O)[C@H](CC=C)CC(=O)OC(C)(C)C)Cc1c[nH]c2ccccc12	2	6	3	1	2	1	/	/
COc1ccc(/C=N/N2CCN(c3ccc(Cl)cc3)CC2)cc1O	2	3	0	0	15*	14	2	-1
C[C@@]12CCC=C[C@H]1[C@H](c1ccc(/C=C/c3ccccc3)cc1F)N(Cc1ccccc1)C2=O	11	-6	-12	-23	16*	21*	8	3
COc1ccc([C@@H]2C[C@@H](c3ccccc3)Oc3c(C)ccc(C(C)C)c32)cc1	-4	2	-1	0	14*	/	10	7
SMILES	Tn6 DDE FP	PLCg1 inh	PLCb3 inh	KLK7 zymogen act	Tn7 DDE FP	NRP1-CendR mod	DDE Tn7 confirm	DDE Tn7 FP ctr
Cc1c(C(O)(c2ccccc2)c2ccccc2)[n+]2ccccc2n1C	5	3	2	/	2	/	/	/
Cn1c(=O)n(Cc2ccccc2)c(=O)c2c1nc1n2CCN1Cc1ccco1	4	-2	0	0	5	8	/	/
Cc1ccc(N2C(=O)c3cccc4c(N)ccc(c34)C2=O)c2cccnc12	0	-99	-138	-1	19*	130	-33	5
O=C(NC(=S)NC1CCSC1=O)c1ccccc1Cl (configuration not stated)	-2	0	-3	0	15*	-7	4	1
CCOc1cc(C(C(=O)NCC2CCCO2)N(C(=O)Cn2nnc3ccccc32)c2ccc(NC(C)=O)cc2)ccc1O (configuration not stated)	1	-1	-8	0	31*	-2	-2	-7
Cc1ccc(/C=N/N2C(=O)C3C(C2=O)C2C=CC3C23CC3)o1 (configuration not stated)	-2	3	-6	0	14*	9	4	4
COC(=O)[C@]12C[C@H](CC(=O)NCCc3ccccc3OC)C(=O)N(CCc3ccc(OC)c(OC)c3)C1=C[C@H](C1CCCC1)O[C@@H]2C	2	4	1	0	5	/	/	/
CCC1C2CN(C(C)=O)CC=C2C(C#N)=C(N)C1(C#N)C#N (configuration not stated)	-4	-48	-53	12	1	8	/	/
O=C(OCC#CCSc1nnc(-c2cccc3ccccc23)o1)c1ccc(Cl)c(C(F)(F)F)c1	-6	-2	-2	/	9	/	/	/
Cc1[nH]c2c(C)cccc2c(=O)c1CN1CCCCCC1	4	-5	-11	0	16*	9	5	4
O=C(NCc1ccccc1)OCCN1C(=O)CCC12CCC(c1ccc(Cl)cc1)CC2 (configuration not stated)	-6	1	0	0	-1	/	/	/
CCN(CC)C(=O)Cn1nc(Cc2ccncc2)c2ccccc2c1=O	-1	0	-4	0	3	/	/	/
Cc1ccc[n+](-c2nc([O-])sc2C=O)c1	-3	-1	2	0	25*	118	5	-3
COc1ccc2c(C)c(CC(=O)N3CCN(C(=O)C4COc5ccccc5O4)CC3)c(=O)oc2c1 (configuration not stated)	7	-142	-187	3	-1	3	/	/
